“And” between values parts separate entries of the source, which are not always exact repeats. Identical values can stand only once.
Experiments:
[1] = system: L1210; assay: In vitro cytotoxicity in L1210 leukemia sensitive to cisplatin; format: functional, Mus musculus; conditions: read-out: ID50 (the source's name)
How it was run: (§1)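 L1210 murine leukaemia (sensitive, 40–60-fold DDP-resistant, or 30-fold [Pt(R,R-dach)SO4]-resistant) grown in suspension in McCoy's 5A with 5% horse serum and glutamine. Cells at 5 × 10^4/mL exposed 72 h to 0.01–10 μg/mL (final) compound, from DMF stock diluted in saline (≤0.5% DMF) or water for malonates. Cells Coulter-counted; ID50 from % growth inhibition.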

[2] = system: L1210; assay: In vitro cytotoxicity in L1210 leukemia resistant to cisplatin; format: functional, Mus musculus; conditions: read-out: ID50 (the source's name); how it was run: as §1
[3] = system: Mus musculus; assay: Antitumor activity against P388 leukemia was determined at 5 mg/kg dose given on 1, 5, 9 days after tumor implantation in mice; format: functional, organism-based; set-up: dose 5 mg/kg
How it was run: (§2)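 Male BDF1 mice (18–20 g) inoculated ip with 10^6 L1210/0 or P388 ascites leukemia cells on day 0. Test compound given ip on days 1, 5 and 9; dosing stopped after two doses if over half of the animals had died by day 9. Deaths recorded over 60 days. %T/C = mean survival of treated mice that died ÷ mean survival of untreated tumour-bearing controls. Long-term survivors also counted.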

[4] = system: Mus musculus; assay: Antitumor activity against L1210 leukemia was determined at 5 mg/kg dose given on 1, 5, 9 days after tumor implantation in mice; format: functional, organism-based; set-up: dose 5 mg/kg; how it was run: as §2

| Compound | IC50 [1] | IC50 ([2]; Mus musculus, L1210) [µM] | IC50 [2] [µM] | T/C [3] [%] | T/C [4] [%] |
| --- | --- | --- | --- | --- | --- |
| CC(C)(N)CCC(C)(C)N | 6.2 µM and 0.98 µM | 9.09 | 5.53 |  |  |
| CISPLATIN |  |  |  | 170 | 210 |
